“Also recorded” adds a separate entry of the source. *1 amine or outer side, *2 acyl side, *3 side chain or, on linkers, in order; H or OH if unused. Where a SMILES comes first, the peptide text is derived from it. Bridges are numbered along the chain shown (N, C = ends). [ ]: non-standard residue; d: D form. The star is where a group is joined. hTyr(3S-OH,4S-OH,3'-OSO3H) = N[C@H](C(=O)O)[C@H](O)[C@@H](O)c1ccc(O)c(OS(=O)(=O)O)c1; Orn(4R-OH,5R-OH) = O=C([C@H](C[C@@H](O)[C@@H](O)N[*:3])N[*:1])[*:2]; Pro(3S-OH,4S-Me) = C[C@H]1CN[C@H](C(=O)O)[C@H]1O; X1 = CCCCCOc1ccc(-c2cc(-c3ccc(C(=O)*)cc3)no2)cc1; Gln(3R-OH) = NC(=O)C[C@@H](O)[C@H](N)C(=O)O; Hyp = O=C(O)[C@@H]1C[C@@H](O)CN1
Tests used:
[1] = infants weighing > 1,000 g, single dose 0.75, 1.5 or 3.0 mg/kg; cited from earlier work
[2] = febrile neutropenic pediatric patients, Phase I; cited from earlier work
[3] = adults, cited from earlier work
[4] = Plasma pharmacokinetics of repeat-dose intravenous micafungin in young infants; assay type: in vivo, human; settings: for AUC(0-t): log-linear method; for Vd: Vdss/wt
Procedure, shortened: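 Infants aged >48 h to day of life 120 with suspected candidaemia or invasive candidiasis got test compound by 1-h IV infusion every 24 h. Blood samples (50–100 μl; ≤500 μl total, away from infusion site) were taken around the day-4 dose: pre-dose, end of infusion, and 2–4, 8–12 and 20–24 h. Plasma was measured by LC-MS/MS (LLOQ 0.05 μg/ml). Analysis was non-compartmental: CLss = dose/AUC0–24, AUC by log-linear method, observed Tmax.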

[5] = Safety and tolerability of repeat-dose micafungin in young infants; assay type: in vivo, human
Procedure, shortened: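 Multicentre open-label study: 7 mg/kg/day (≥1,000 g) or 10 mg/kg/day (<1,000 g) by 1-h IV infusion every 24 h for 4–5 days. Safety set: infants given ≥1 dose. Physical exams, haematology, serum chemistry and vital signs were taken at screening (≤72 h pre-dose) and until 72 h after the last dose. Investigators graded AEs for severity and drug relationship; treatment-emergent AEs counted through 72 h post-dose.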

[6] = overall (7 and 10 mg/kg/day groups), day 4, n=12

Compound: CCCCCOc1ccc(-c2cc(-c3ccc(C(=O)N[C@H]4C[C@@H](O)[C@@H](O)NC(=O)[C@@H]5[C@@H](O)[C@@H](C)CN5C(=O)[C@H]([C@H](O)CC(N)=O)NC(=O)[C@H]([C@H](O)[C@@H](O)c5ccc(O)c(OS(=O)(=O)O)c5)NC(=O)[C@@H]5C[C@@H](O)CN5C(=O)[C@H]([C@@H](C)O)NC4=O)cc3)no2)cc1 [micafungin] (X1-[Orn(4R-OH,5R-OH)]T[Hyp][hTyr(3S-OH,4S-OH,3'-OSO3H)][Gln(3R-OH)][Pro(3S-OH,4S-Me)]; lactam 1-C)
- Micafungin clearance rate [1]: 0.65 mL/min/kg
- Micafungin clearance in children 2–8 years relative to children ≥ 9 years of age [2]: 1.5–2.0 times higher
- Average AUC ([3]; 150-mg dose): 166.7 µg·h/mL
- AUC values well tolerated [3]: < 600 µg·h/mL
- Median total body clearance adjusted for weight, lower in infants ≥ 1,000 g than in infants < 1,000 g ([4]; 7 mg/kg/day (≥ 1,000 g) vs 10 mg/kg/day (< 1,000 g)): 21%
- AUC0–24 of a single infant (highest observed) ([4]; 7 mg/kg/day group, subject 4, weight 4.5 kg, single infant): 643.2 µg·h/mL
- CLss/wt, median (range) ([4]; 7 mg/kg/day, IV, day 4, infants ≥ 1,000 g, n=6): 0.4 (0.2–0.6) ml/min/kg
- Tmax, median (range) ([4]; 10 mg/kg/day, 1-h IV infusion, day 4, infants < 1,000 g, n=6): 1.1 (1.0–1.1) h
- CLss/wt, median (range) ([4]; 10 mg/kg/day, IV, day 4, infants < 1,000 g, n=6): 0.6 (0.4–0.8) ml/min/kg
- CLss, median (range) ([4]; 10 mg/kg/day, IV, day 4, infants < 1,000 g, n=6, dose/AUC0–24): 0.4 (0.2–0.5) ml/min
- AUC(0-t) ([4]; human, plasma, iv, 7 mg/kg/day, AUC0–24, mean (SD), 7 mg/kg/day, 1-h IV infusion, day 4, infants ≥ 1,000 g, n=6, plasma, SD): 308 µg·h/mL
- AUC(0-t) ([4]; human, plasma, iv, 7 mg/kg/day, AUC0–24, median (range), 7 mg/kg/day, 1-h IV infusion, day 4, infants ≥ 1,000 g, n=6, plasma): 258 µg·h/mL
- clearance ([4]; human, plasma, iv, 7 mg/kg/day, CLss, mean (SD), 7 mg/kg/day, IV, day 4, infants ≥ 1,000 g, n=6, dose/AUC0–24, SD): 0.9 mL/min
- clearance ([4]; human, plasma, iv, 7 mg/kg/day, CLss, median (range), 7 mg/kg/day, IV, day 4, infants ≥ 1,000 g, n=6, dose/AUC0–24): 0.7 mL/min
- clearance ([4]; human, plasma, iv, 7 mg/kg/day, CLss/wt, mean (SD), 7 mg/kg/day, IV, day 4, infants ≥ 1,000 g, n=6, SD): 0.4 mL/min/kg
- clearance ([4]; human, plasma, iv, 7 mg/kg/day, CLss/wt, median (range), 7 mg/kg/day, IV, day 4, infants ≥ 1,000 g, n=6): 0.45 mL/min/kg
- Vd ([4]; human, plasma, iv, 7 mg/kg/day, mean (SD), 7 mg/kg/day, IV, day 4, infants ≥ 1,000 g, n=6, SD): 0.391 L/kg
- Vd ([4]; human, plasma, iv, 7 mg/kg/day, median (range), 7 mg/kg/day, IV, day 4, infants ≥ 1,000 g, n=6): 0.341 L/kg
- AUC(0-t) ([4]; human, plasma, iv, 10 mg/kg/day, AUC0–24, median (range), 10 mg/kg/day, 1-h IV infusion, day 4, infants < 1,000 g, n=6, plasma): 291 µg·h/mL
- clearance ([4]; human, plasma, iv, 10 mg/kg/day, CLss, mean (SD), 10 mg/kg/day, IV, day 4, infants < 1,000 g, n=6, dose/AUC0–24, SD): 0.4 mL/min
- clearance ([4]; human, plasma, iv, 10 mg/kg/day, CLss/wt, mean (SD), 10 mg/kg/day, IV, day 4, infants < 1,000 g, n=6, SD): 0.6 mL/min/kg
- clearance ([4]; human, plasma, iv, 10 mg/kg/day, CLss/wt, median (range), 10 mg/kg/day, IV, day 4, infants < 1,000 g, n=6): 0.57 mL/min/kg
- Vd ([4]; human, plasma, iv, 10 mg/kg/day, mean (SD), 10 mg/kg/day, IV, day 4, infants < 1,000 g, n=6, SD): 0.51 L/kg
- Vd ([4]; human, plasma, iv, 10 mg/kg/day, median (range), 10 mg/kg/day, IV, day 4, infants < 1,000 g, n=6): 0.543 L/kg
- AUC(0-t) ([4]; human, plasma, iv, AUC0–24, mean (SD), overall (7 and 10 mg/kg/day groups), day 4, n=12, plasma, SD): 308 µg·h/mL
- AUC(0-t) ([4]; human, plasma, iv, AUC0–24, median (range), overall (7 and 10 mg/kg/day groups), day 4, n=12, plasma): 275 µg·h/mL
- clearance ([4]; human, plasma, iv, CLss/wt, mean (SD), overall (7 and 10 mg/kg/day groups), day 4, n=12, SD): 0.5 mL/min/kg
- Tmax ([4]; human, plasma, iv, Tmax, mean (SD), overall (7 and 10 mg/kg/day groups), day 4, n=12, SD): 1.2 h
- Vd ([4]; human, plasma, iv, mean (SD), overall (7 and 10 mg/kg/day groups), day 4, n=12, SD): 0.45 L/kg
- Vd ([4]; human, plasma, iv, median (range), overall (7 and 10 mg/kg/day groups), day 4, n=12): 0.503 L/kg
- CLss/wt, median (range) [4, 6]: 0.5 (0.2–0.8) ml/min/kg
- Tmax, median (range) [4, 6]: 1.1 (1.0–2.1) h
- Allergic or histamine-like reactions, infusion-related toxicity, nephrotoxicity or hepatotoxicity ([5]; 7 and 10 mg/kg/day): no instances
- Changes in AST and ALT from baseline to post-treatment ([5]; 7 and 10 mg/kg/day): minimal
- Renal toxicity / changes in hematology parameters ([5]; 7 and 10 mg/kg/day): no evidence of renal toxicity or significant changes in hematology parameters
- Infants with AEs irrespective of causality ([5]; 7 and 10 mg/kg/day IV, ≥ 4 days, 12/13 infants): 92.3%
- Deaths / discontinuations because of an AE ([5]; 7 and 10 mg/kg/day, 13 infants): No deaths occurred in this study and no patients withdrew prematurely from the study because of an AE; also recorded: No deaths or discontinuations from treatment occurred
- Tolerability ([5]; doses of up to 10 mg/kg/day IV, ≥ 4 days, young infants): well tolerated
- Infants with serious AEs ([5]; four infants of 13, two in each treatment group): 30.8%
